Experimental data collected from several papers.
Each line is one published result; the experiments were not run side by side. pIC50: −log10 of the molar value.
Effect on: cell growth or viability

With `Cc1cc(C)c2cc(CNCCCNc3nc4ccccc4[nH]3)[nH]c2c1` the pIC50 was under 5.00 (HEK293).
`COc1cc(Nc2nccc(-c3cnn4nc(OC)ccc34)n2)cc(C(F)(F)F)c1` gave a pIC50 of 6.24 (MKN-1; ATP luminescence).
`CCCCCCCCc1c(C)[nH]c(C)c(Cl)c1=O` has a pIC50 of under 5.00 (HEK293).
With `C=CC(=O)Nc1cccc(Nc2nc(Nc3ccc(OCCOC)cc3)ncc2F)c1` the pIC50 was 5.90 (NCI-H1975).
With `C=CC(=O)Nc1cccc(N2C(=O)OC(C)c3cnc(Nc4ccc(N5CCN(C)CC5)cc4OC)nc32)c1` (stereo not shown) the pIC50 was 7.55 (TMD8; CCK-8; 72 h).
`Cc1[nH]c(C)c(-c2ccc(-c3cc(C(F)(F)F)cc(C(F)(F)F)c3)nc2)c(=O)c1Br` has a pIC50 of under 5.00 (HEK293).
`COC(=O)c1cc2ccc(O)cc2oc1=O` gave a pIC50 of under 4.70 (HEK293; MTT; 36 h).
The pIC50 of `Cn1nnc2c(Cl)ncn2c1=O` is reported as 4.22 (T98G; resazurin; 7 days).
`CC(C)[C@H](N)C(=O)N1CCC[C@H]1B(O)O` gave a pIC50 of 8.22 (SET-2; ATP luminescence; 48 h).
With `O=c1cc(CCl)c2c(O)cc(O)cc2o1` the pIC50 was under 4.70 (HEK293; MTT; 36 h).
`CCC(=O)Nc1cc(Nc2nc(N3CCc4sccc4C3)c3cccnc3n2)c(OC)cc1N1CCN(CCO)CC1` has a pIC50 of 6.33 (NCI-H1975; MTT).
`CC#CC(=O)N1CCC[C@H]1c1nc(-c2ccc(C(=O)Nc3ccccn3)cc2)c2c(N)nccn12` gave a pIC50 of 7.85 (TMD8; CCK-8; 72 h).
With `CCC(=O)Nc1cc(Nc2nc(Nc3cnn(C)c3)c3sccc3n2)c(OC)cc1N(C)CCN(C)C` the pIC50 was under 4.30 (NCI-H1975; MTT).
With `O=c1cc(CCl)c2ccc(O)cc2o1` the pIC50 was 4.80 (HEK293; MTT; 36 h).
With `Cc1[nH]c(C)c(-c2ccc(CCc3ccc(F)cc3F)cc2)c(=O)c1Br` the pIC50 was under 5.00 (HEK293).
The pIC50 of `O=C1Nc2ccccc2-c2cnc(NCc3c(F)ccc4c3CCO4)n3cnc1c23` is reported as 7.17 (KARPAS-422; CCK-8; 7 days).
For `CCCCN(CCCC)C(=O)c1ncn2c(=O)n(C)nnc12`, the pIC50 was 3.85 (T98G; resazurin; 7 days).
`O=C(Nc1ccc(OC2CCN(Cc3ccccc3)C2)c(Cl)c1)c1cccs1` (stereo not shown) gave a pIC50 of under 5.00 (HEK293).
For `CCSC(=O)c1ncn2c(=O)n(C)nnc12`, the pIC50 was 3.49 (T98G; resazurin; 7 days).
The pIC50 of `C=C(Cl)C(=O)Nc1cc(Nc2nc(N3CCCC3)c3sccc3n2)c(OC)cc1N(C)CCN(C)C` is reported as 6.90 (NCI-H1975; MTT).
For `Cn1nnc2c(C(=O)N3CCCC3)ncn2c1=O`, the pIC50 was 3.73 (T98G; resazurin; 7 days).
With `C=CC(=O)Nc1cc(Nc2nc(N3CCc4sccc4C3)c3cccnc3n2)c(OC)cc1N1CCN(C(C)=O)CC1` the pIC50 was 6.16 (NCI-H1975; MTT).
The pIC50 of `COc1ccc(F)cc1C(=O)NCc1ccc(-c2nn([C@@H](C)C(F)(F)F)c(N)c2C(N)=O)cc1` is reported as 8.19 (TMD8; ATP luminescence; 72 h).
The pIC50 of `C=C(Cl)C(=O)Nc1cc(Nc2nc(Nc3cnn(C)c3)c3sccc3n2)c(OC)cc1N1CCN(C)CC1` is reported as 6.97 (NCI-H1975; MTT).
`CC(=O)Oc1ccc2ccc(=O)oc2c1CBr` has a pIC50 of under 4.70 (HEK293; MTT; 36 h).
The pIC50 of `C=C(Cl)C(=O)Nc1cc(Nc2nc(Nc3cnn(C)c3)c3sccc3n2)c(OC)cc1N(C)CCN(C)C` is reported as 7.64 (NCI-H1975; MTT).
`Cc1cc(=O)c(-c2ccc(Oc3cccc(Cl)c3)cc2)c(C)[nH]1` gave a pIC50 of under 5.00 (HEK293).
For `C=CC(=O)N1CCC[C@@H](n2nc(-c3ccc(Oc4ccccc4)cc3)c3c(N)ncnc32)C1`, the pIC50 was under 5.00 (CNE2Z).
`O=C1NCCc2[nH]c(-c3ccncc3)cc21` has a pIC50 of 5.02 (SK-MEL-28).
`Cc1c(O)ccc2ccc(=O)oc12` gave a pIC50 of under 4.70 (HEK293; MTT; 36 h).
`C=CC(=O)Nc1cc(Nc2nc(N3CCc4sccc4C3)c3cccnc3n2)c(OC)cc1N1CCSCC1` has a pIC50 of 6.51 (NCI-H1975; MTT).
`COc1cc2c(Nc3ccc(Cl)c(Cl)c3F)ncnc2cc1OC[C@@H]1C[C@@H]2CN(C)C[C@@H]2C1` gave a pIC50 of 6.99 (GBM6; ATP luminescence; 18 days; 3D culture).
The pIC50 of `COc1c(C)[nH]c(C)c(-c2ccc(Oc3cccc(C(F)(F)F)c3)cc2)c1=O` is reported as under 5.00 (HEK293).
`CC[C@@H](C)[C@H](N)C(=O)N1Cc2ccccc2C1` gave a pIC50 of 7.05 (SET-2; ATP luminescence).
`Cc1[nH]c(C)c(-c2ccc(OCc3ccc(F)cc3)cc2)c(=O)c1Cl` gave a pIC50 of under 5.00 (HEK293).
With `C=CC(=O)Nc1cc(Nc2nc(N3CCc4sccc4C3)c3cccnc3n2)c(OC)cc1N(C)C` the pIC50 was under 4.30 (NCI-H1975; MTT).
`C[C@H](O)C(=O)CCCCCCC(=O)Nc1cccc(-c2cn(-c3ccccc3)nn2)c1` has a pIC50 of 4.80 (HEK293; XTT).
